Published values gathered from unrelated publications.
Each line is one published result; the experiments were not run side by side.
Organism: Plasmodium falciparum
Effect on: parasite growth

Cc1ccc(N(C)c2ccc(NC(=O)CN(C)c3ccccc3N3CCCC3=O)cn2)cc1
EC50 (3D7; 72 h, blood stage): 13 nM

CCN(CC)CCCC(C)Nc1ccnc2cc(Cl)ccc12 (stereo not drawn)
EC50 (3D7; blood stage): 8 nM

Cc1ccc(N(C)c2ccc(NC(=O)CN(C)c3ccccc3N3CCCC3=O)c(F)c2)cc1
EC50 (3D7; 72 h, blood stage): 3 nM

COc1cc(NC(C)CCCN)c2ncccc2c1 (stereo not drawn)
inhibition (100 µM, gametocyte): 100%

COc1cc(/C=C2\CCC/C(=C\c3ccc(O)c(OC)c3)C2=O)ccc1O
EC50 (3D7; blood stage): 200 nM

CCN(c1ccc(C)cc1)c1ccc(NC(=O)CN(C)c2ccccc2N2CCCC2=O)cn1
EC50 (3D7; 72 h, blood stage): 4 nM

COc1cc(/C=C2\CC/C(=C\c3ccc(O)c(OC)c3)C2=O)ccc1O
EC50 (3D7; blood stage): 250 nM

CCN(CC)CCOc1ccc2c(c1)C(=O)c1cc(OCCN(CC)CC)ccc1-2
IC50 (NF54; blood stage): 647 nM

COc1cc(/C=C/C(=O)/C=C/c2ccc(O)c(OC)c2)ccc1O
EC50 (3D7; blood stage): 150 nM

COC1=CC(c2ccc[nH]2)=N/C1=C\c1[nH]c(C)cc1Cc1ccc(OC(F)(F)F)cc1
IC50 (SYBR Green; D6; 72 h, blood stage): 2.48 nM

Cc1ccc(Oc2ccc(NC(=O)CNc3ccccc3N3CCCCC3=O)cc2)cc1
EC50 (3D7; 72 h, blood stage): 2500 nM

Cc1[nH]c(/C=C2\N=C(c3ccc[nH]3)C3=C2OCCO3)cc1Cc1ccc(Cl)cc1
IC50 (SYBR Green; D6; 72 h, blood stage): 14.3 nM

Cc1nnc(-c2ccc3ccn(CC(=O)Nc4cccnc4)c3c2)o1
EC50 (3D7; 72 h, blood stage): 4250 to 4780 nM

COC1=C(OC)/C(=C/c2[nH]c(Cc3ccc(OC(F)(F)F)cc3)cc2Cc2ccc(OC(F)(F)F)cc2)N=C1c1ccc[nH]1
IC50 (SYBR Green; D6; 72 h, blood stage): 85.9 nM

CC(=O)[C@@]1(O)[C@H](O)C[C@H]2[C@@H]3CCC4=CC(=O)CC[C@]4(C)[C@H]3CC[C@@]21C
IC50 (SYBR Green; 3D7; blood stage): 142 nM

CCCN(c1ccc(C)cc1)c1ccc(NC(=O)CN(C)c2ccccc2N2CCCC2=O)cc1
EC50 (3D7; 72 h, blood stage): 10 nM

COc1cc(/C=C/C(=O)C(=Cc2ccc(O)cc2)C(=O)/C=C/c2ccc(O)c(OC)c2)ccc1O
EC50 (3D7; blood stage): 4350 nM

CNCC[C@H](Oc1cccc2ccccc12)c1cccs1
IC50 (NF54; blood stage): 706 nM

Cc1cc2ccc(-c3cnn(C)c3)cc2n1CC(=O)Nc1ccccc1Cl
EC50 (3D7; 72 h, blood stage): 603 nM

CCC1=C(CC)/C(=C/c2cc(Cc3ccc(Cl)cc3)c(C)[nH]2)N=C1c1ccc[nH]1
IC50 (SYBR Green; D6; 72 h, blood stage): 343 nM

Cc1ccc(N(C)c2ccc(NC(=O)CN(C)c3ccccc3N3CCCC3=O)cc2)nc1
EC50 (3D7; 72 h, blood stage): 4000 nM

COC1=CC(c2ccc[nH]2)=N/C1=C\c1cc(Cc2ccc(OC)cc2)c(-c2ccc(OC)cc2)[nH]1
IC50 (SYBR Green; D6; 72 h, blood stage): 89 nM

Cc1ccc(Oc2ccc(NC(=O)COc3ccccc3N3CCCC3=O)cc2)cc1
EC50 (3D7; 72 h, blood stage): 1570 nM

CC(C(=O)Nc1ccccc1Cl)n1ccc2ccc(-c3cnn(C)c3)cc21 (stereo not drawn)
EC50 (3D7; 72 h, blood stage): 1120 nM

COC1=CC(c2ccc[nH]2)=N/C1=C\c1cc(Cc2ccc(OC(F)(F)F)cc2)c(C)[nH]1
IC50 (SYBR Green; D6; 72 h, blood stage): 3.17 nM

C[C@H]1Cc2c([nH]c3cc(Cl)c(F)cc23)[C@@]2(N1)C(=O)Nc1ccc(Cl)cc12
EC50 (DD2; 72 h, blood stage): 0.7 nM

COC1=C(OC)/C(=C/c2cc(-c3ccc(OC(F)(F)F)cc3)c(C)[nH]2)N=C1c1ccc[nH]1
IC50 (SYBR Green; D6; 72 h, blood stage): 521 nM

Cc1ccc(N(CC2=NCCN2)c2cccc(O)c2)cc1
IC50 (SYBR Green; 3D7; blood stage): 1790 nM

Cc1ccc(N(C)c2ccc(NC(=O)CN(C)c3cc(F)ccc3N3CCCC3=O)cc2)cc1
EC50 (3D7; 72 h, blood stage): 34 nM

CCC1=C(CC)/C(=C/c2[nH]c(Cc3ccc(OC(F)(F)F)cc3)cc2Cc2ccc(OC(F)(F)F)cc2)N=C1c1ccc[nH]1
IC50 (SYBR Green; D6; 72 h, blood stage): 2040 nM
